Assay results published in ChEMBL document CHEMBL1759918, “2-Substituted 5,6-dimethyl-3-phenylsulfonyl-pyrazolo[1,5-a]pyrimidines: new series of highly potent and specific serotonin 5-HT6 receptor antagonists” (Eur J Med Chem, 2011).
Active and inactive are the calls of the source. No cut-off for these calls is given here.

Columns and labels:
[1] = target: T1, 5-hydroxytryptamine receptor 6 (Homo sapiens, UniProt P50406); assay: Antagonist activity at human recombinant 5HT6 receptor expressed in HEK293 cells assessed as inhibition of serotonin-induced cAMP production after 2 hrs; type: functional, cell-based
T1 sequence (P50406 whole entry): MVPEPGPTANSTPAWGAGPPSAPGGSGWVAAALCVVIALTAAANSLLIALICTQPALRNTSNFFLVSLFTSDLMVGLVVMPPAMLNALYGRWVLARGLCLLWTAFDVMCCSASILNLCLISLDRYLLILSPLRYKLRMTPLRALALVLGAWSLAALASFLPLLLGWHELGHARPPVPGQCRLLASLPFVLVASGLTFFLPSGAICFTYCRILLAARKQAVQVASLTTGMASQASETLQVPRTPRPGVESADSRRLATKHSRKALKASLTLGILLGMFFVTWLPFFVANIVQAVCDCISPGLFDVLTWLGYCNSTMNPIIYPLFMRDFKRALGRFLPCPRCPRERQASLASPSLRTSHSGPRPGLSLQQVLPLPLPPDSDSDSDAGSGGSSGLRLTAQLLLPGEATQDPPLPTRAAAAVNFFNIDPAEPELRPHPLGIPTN
Summary of the method: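 Tetracycline-induced (1 ug/mL, day before) T-Rex HEK cells expressing 5-HT6R, EDTA-harvested, in HBSS/5 mM HEPES pH 7.4/0.05% BSA with IBMX; ~4000 cells/well. Compound premixed with serotonin (final 10 nM, 0.32% DMSO), 2 h; cAMP by LANCE kit. Duplicates; 4-parameter IC50; Ki = IC50/(1+[Ag]/EC50), serotonin EC50 measured on same plates.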

[2] = target: 5-hydroxytryptamine receptor 3A (Homo sapiens) (UniProt P46098); assay: Binding affinity to 5HT3 receptor at 10 uM by radioligand binding assay
Summary of the method: (§1)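 Outsourced competitive radioligand displacement against target-specific labelled ligands, using the contractor's own protocol for each target. Single test concentration; duplicates, mean ± SD.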

[3] = target: Sigma non-opioid intracellular receptor 1 (Homo sapiens) (UniProt Q99720); assay: Binding affinity to sigma 1 receptor at 10 uM by radioligand binding assay
Summary of the method: (§2)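 Panel screen of 56 targets (GPCRs, ion channels, transporters) run by a contract lab under its own protocols; each target scored by competition of a single 10 µM compound concentration with its target-specific radioligand, given as percent displacement; duplicates, mean ± SD.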

[4] = target: D(2) dopamine receptor (Homo sapiens) (UniProt P14416); assay: Binding affinity to Dopaminergic D2S receptor at 10 uM by radioligand binding assay; summary of the method: as §1
Chain of D(2) dopamine receptor (Homo sapiens) (P14416 whole entry): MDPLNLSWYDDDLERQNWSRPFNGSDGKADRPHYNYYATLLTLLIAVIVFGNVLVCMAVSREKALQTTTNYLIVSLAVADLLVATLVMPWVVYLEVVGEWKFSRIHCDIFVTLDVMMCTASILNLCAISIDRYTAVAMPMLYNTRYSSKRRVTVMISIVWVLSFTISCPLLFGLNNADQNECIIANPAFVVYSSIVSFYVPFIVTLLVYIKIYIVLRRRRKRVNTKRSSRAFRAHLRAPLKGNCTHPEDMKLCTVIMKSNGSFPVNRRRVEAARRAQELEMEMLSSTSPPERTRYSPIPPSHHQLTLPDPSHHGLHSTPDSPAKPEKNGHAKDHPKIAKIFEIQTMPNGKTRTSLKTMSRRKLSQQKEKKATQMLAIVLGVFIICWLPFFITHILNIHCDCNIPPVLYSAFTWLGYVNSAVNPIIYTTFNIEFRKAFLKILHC

[5] = target: Histamine H1 receptor (Homo sapiens) (UniProt P35367); assay: Binding affinity to Histaminergic H1 receptor at 10 uM by radioligand binding assay; summary of the method: as §1
[6] = target: Substance-P receptor (Homo sapiens) (UniProt P25103); assay: Binding affinity to tachykinin NK1 receptor at 10 uM by radioligand binding assay; summary of the method: as §2
[7] = Binding affinity to Dopaminergic D4.2 receptor at 10 uM by radioligand binding assay; summary of the method: as §1
[8] = target: Histamine H2 receptor (Homo sapiens) (UniProt P25021); assay: Binding affinity to Histaminergic H2 receptor at 10 uM by radioligand binding assay; summary of the method: as §1
Chain of Histamine H2 receptor (Homo sapiens) (P25021 whole entry): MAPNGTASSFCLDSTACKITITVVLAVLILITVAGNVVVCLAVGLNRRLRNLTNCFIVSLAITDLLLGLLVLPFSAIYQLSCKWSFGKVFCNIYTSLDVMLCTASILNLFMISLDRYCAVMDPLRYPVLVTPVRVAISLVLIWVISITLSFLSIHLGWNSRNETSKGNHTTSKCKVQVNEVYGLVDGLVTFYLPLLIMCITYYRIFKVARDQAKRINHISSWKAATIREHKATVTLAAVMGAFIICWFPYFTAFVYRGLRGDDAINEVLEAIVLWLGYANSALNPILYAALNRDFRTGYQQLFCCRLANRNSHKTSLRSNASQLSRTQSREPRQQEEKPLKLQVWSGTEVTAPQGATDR

[9] = target: Adenosine receptor A1 (Homo sapiens) (UniProt P30542); assay: Binding affinity to Adenosinergic A1 receptor at 10 uM by radioligand binding assay; summary of the method: as §1
Chain of Adenosine receptor A1 (Homo sapiens) (P30542 whole entry): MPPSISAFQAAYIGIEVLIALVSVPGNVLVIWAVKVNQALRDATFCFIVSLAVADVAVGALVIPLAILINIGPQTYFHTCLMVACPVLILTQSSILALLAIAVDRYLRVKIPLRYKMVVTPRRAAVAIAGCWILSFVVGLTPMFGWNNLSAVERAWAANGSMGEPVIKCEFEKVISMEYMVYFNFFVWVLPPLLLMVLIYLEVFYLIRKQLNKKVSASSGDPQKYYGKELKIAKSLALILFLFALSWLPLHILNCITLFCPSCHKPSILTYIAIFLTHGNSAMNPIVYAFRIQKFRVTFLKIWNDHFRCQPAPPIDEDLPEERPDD

[10] = Binding affinity to Nicotinic receptor at 10 uM by radioligand binding assay; summary of the method: as §1
[11] = target: 5-hydroxytryptamine receptor 2C (Homo sapiens) (UniProt P28335); assay: Binding affinity to 5HT2C receptor at 10 uM by radioligand binding assay; summary of the method: as §1
[12] = target: Death-associated protein kinase 2 (Homo sapiens) (UniProt Q9UIK4); assay: Binding affinity to DAPK2 at 10 uM by radioligand binding assay; summary of the method: as §1
[13] = Binding affinity to Kainate receptor at 10 uM by radioligand binding assay; summary of the method: as §1
[14] = target: Histamine H3 receptor (Homo sapiens) (UniProt Q9Y5N1); assay: Binding affinity to Histaminergic H3 receptor at 10 uM by radioligand binding assay; summary of the method: as §1
[15] = Binding affinity to NMDA receptor glycine binding site at 10 uM by radioligand binding assay; summary of the method: as §1
[16] = Binding affinity to AMPA receptor at 10 uM by radioligand binding assay; summary of the method: as §1
[17] = target: Mitogen-activated protein kinase 10 (Homo sapiens) (UniProt P53779); assay: Binding affinity to MAPK10 at 10 uM by radioligand binding assay; summary of the method: as §1
[18] = Binding affinity to sigma2 receptor at 10 uM by radioligand binding assay; summary of the method: as §2
[19] = Binding affinity to GABAA receptor flunitrazepam binding site at 10 uM by radioligand binding assay; summary of the method: as §1
[20] = test system: HEK293; assay: Ratio of IC50 for human recombinant 5HT6 receptor expressed in human HEK293 cells to IC50 for human recombinant 5HT2B receptor expressed in human HEK293 cells; type: cell-based
Summary of the method: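 5-HT6 arm: tetracycline-induced (1 ug/mL, day before) T-Rex 5-HT6R-HEK cells, ~4000 cells/well in HBSS/5 mM HEPES pH 7.4/0.05% BSA, 500 µM IBMX final; compound with 10 nM serotonin, 2 h; cAMP by LANCE TR-FRET. 5-HT2B arm: Fura-2-loaded 5-HT2BR-HEK cells in cuvette, 340/380 nm excitation, 510 nm emission, response to 5 µM α-methylserotonin. IC50 from 4-parameter fits, duplicates.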

[21] = target: T1, 5-hydroxytryptamine receptor 6; assay: Displacement of [3H]lysergic acid diethylamide from human recombinant 5HT6 receptor
[22] = Binding affinity to GABAA receptor Ro-15-1788 binding site at 10 uM by radioligand binding assay; summary of the method: as §1
[23] = target: Adenosine receptor A2a (Homo sapiens) (UniProt P29274); assay: Binding affinity to Adenosinergic A2A receptor at 10 uM by radioligand binding assay; summary of the method: as §1
Chain of Adenosine receptor A2a (Homo sapiens) (P29274 whole entry): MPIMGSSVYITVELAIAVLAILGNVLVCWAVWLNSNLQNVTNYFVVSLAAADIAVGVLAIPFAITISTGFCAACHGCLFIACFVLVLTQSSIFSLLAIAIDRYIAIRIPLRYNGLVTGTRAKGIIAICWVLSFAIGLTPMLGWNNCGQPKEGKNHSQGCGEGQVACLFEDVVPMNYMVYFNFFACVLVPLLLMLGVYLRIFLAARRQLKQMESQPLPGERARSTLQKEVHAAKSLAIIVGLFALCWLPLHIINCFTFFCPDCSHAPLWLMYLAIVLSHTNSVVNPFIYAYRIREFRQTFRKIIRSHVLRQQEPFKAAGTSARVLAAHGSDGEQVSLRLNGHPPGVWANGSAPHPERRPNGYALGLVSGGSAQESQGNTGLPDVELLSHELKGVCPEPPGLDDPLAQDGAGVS

[24] = Binding affinity to Dopaminergic D4.7 receptor at 10 uM by radioligand binding assay; summary of the method: as §1
[25] = target: Sodium-dependent serotonin transporter (Homo sapiens) (UniProt P31645); assay: Binding affinity to Serotonin transporter at 10 uM by radioligand binding assay; summary of the method: as §2
[26] = Binding affinity to Potassium channel at 10 uM by radioligand binding assay; summary of the method: as §2
[27] = target: 5-hydroxytryptamine receptor 1A (Homo sapiens) (UniProt P08908); assay: Binding affinity to 5HT1A receptor at 10 uM by radioligand binding assay; summary of the method: as §1
Chain of 5-hydroxytryptamine receptor 1A (Homo sapiens) (P08908 whole entry): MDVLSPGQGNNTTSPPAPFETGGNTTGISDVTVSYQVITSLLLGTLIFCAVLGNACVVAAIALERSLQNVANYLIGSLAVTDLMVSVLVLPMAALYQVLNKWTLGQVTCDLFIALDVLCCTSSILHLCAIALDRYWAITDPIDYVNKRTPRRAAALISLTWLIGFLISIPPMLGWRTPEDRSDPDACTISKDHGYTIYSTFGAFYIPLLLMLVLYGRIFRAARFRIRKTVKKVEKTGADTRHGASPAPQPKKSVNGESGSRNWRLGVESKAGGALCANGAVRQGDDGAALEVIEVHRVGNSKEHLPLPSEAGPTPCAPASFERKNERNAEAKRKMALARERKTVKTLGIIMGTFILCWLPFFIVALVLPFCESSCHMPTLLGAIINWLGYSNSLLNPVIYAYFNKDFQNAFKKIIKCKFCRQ

[28] = target: Neuropeptide Y receptor type 2 (Homo sapiens) (UniProt P49146); assay: Binding affinity to Neuropeptide Y Y2 receptor at 10 uM by radioligand binding assay; summary of the method: as §1
Chain of Neuropeptide Y receptor type 2 (Homo sapiens) (P49146 whole entry): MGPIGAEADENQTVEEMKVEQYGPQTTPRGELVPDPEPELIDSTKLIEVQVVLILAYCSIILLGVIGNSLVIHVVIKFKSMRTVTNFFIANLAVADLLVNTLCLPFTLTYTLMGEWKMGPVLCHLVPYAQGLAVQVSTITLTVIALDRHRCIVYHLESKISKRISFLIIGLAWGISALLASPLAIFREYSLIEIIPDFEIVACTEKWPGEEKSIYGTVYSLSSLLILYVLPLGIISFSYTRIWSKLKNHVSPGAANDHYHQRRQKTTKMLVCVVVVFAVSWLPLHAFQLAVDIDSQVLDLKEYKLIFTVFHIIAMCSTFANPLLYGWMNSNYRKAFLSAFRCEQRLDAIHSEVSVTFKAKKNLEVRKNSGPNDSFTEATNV

[29] = Binding affinity to N-type calcium channel at 10 uM by radioligand binding assay; summary of the method: as §1
[30] = target: Sodium- and chloride-dependent glycine transporter 2 (Homo sapiens) (UniProt Q9Y345); assay: Binding affinity to Glycine transporter at 10 uM by radioligand binding assay; summary of the method: as §1
[31] = Binding affinity to L-type calcium channel bezothiazepine binding site at 10 uM by radioligand binding assay; summary of the method: as §1
[32] = target: Alpha-1B adrenergic receptor (Homo sapiens) (UniProt P35368); assay: Binding affinity to Adrenergic Alpha-1B receptor at 10 uM by radioligand binding assay; summary of the method: as §1
[33] = target: Alpha-1D adrenergic receptor (Homo sapiens) (UniProt P25100); assay: Binding affinity to Adrenergic Alpha-1D receptor at 10 uM by radioligand binding assay; summary of the method: as §1
Chain of Alpha-1D adrenergic receptor (Homo sapiens) (P25100 whole entry): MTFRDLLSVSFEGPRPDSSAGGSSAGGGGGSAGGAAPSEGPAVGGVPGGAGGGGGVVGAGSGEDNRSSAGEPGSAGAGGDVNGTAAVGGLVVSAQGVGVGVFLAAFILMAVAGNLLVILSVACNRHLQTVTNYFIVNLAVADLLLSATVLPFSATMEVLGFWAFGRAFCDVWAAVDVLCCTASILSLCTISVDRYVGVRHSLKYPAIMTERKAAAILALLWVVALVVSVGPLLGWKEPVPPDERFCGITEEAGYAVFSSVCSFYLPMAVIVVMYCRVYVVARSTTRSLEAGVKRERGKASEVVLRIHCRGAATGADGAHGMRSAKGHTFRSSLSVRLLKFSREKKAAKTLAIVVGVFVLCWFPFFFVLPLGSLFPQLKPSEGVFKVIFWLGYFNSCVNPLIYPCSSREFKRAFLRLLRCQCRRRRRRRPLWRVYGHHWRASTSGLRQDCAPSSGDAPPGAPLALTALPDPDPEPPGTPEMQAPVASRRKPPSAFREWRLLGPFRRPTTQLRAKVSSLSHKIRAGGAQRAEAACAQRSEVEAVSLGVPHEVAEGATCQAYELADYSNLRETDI

[34] = target: Sodium-dependent dopamine transporter (Homo sapiens) (UniProt Q01959); assay: Binding affinity to Dopamine transporter at 10 uM by radioligand binding assay; summary of the method: as §1
[35] = target: Muscarinic acetylcholine receptor M3 (Homo sapiens) (UniProt P20309); assay: Binding affinity to Muscarinic M3 receptor at 10 uM by radioligand binding assay; summary of the method: as §1
[36] = target: D(3) dopamine receptor (Homo sapiens) (UniProt P35462); assay: Binding affinity to Dopaminergic D3 receptor at 10 uM by radioligand binding assay; summary of the method: as §1
Chain of D(3) dopamine receptor (Homo sapiens) (P35462 whole entry): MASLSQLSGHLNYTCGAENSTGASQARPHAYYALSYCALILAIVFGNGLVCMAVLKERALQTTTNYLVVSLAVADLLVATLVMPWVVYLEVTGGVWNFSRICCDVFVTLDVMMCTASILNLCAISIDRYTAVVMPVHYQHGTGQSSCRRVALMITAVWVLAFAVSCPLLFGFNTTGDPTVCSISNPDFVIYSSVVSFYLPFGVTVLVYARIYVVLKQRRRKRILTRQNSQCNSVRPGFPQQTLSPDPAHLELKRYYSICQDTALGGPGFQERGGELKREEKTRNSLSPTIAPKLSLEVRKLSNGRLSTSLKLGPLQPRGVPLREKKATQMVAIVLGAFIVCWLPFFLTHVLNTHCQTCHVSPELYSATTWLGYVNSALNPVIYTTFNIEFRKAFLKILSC

[37] = target: Sodium-dependent noradrenaline transporter (Homo sapiens) (UniProt P23975); assay: Binding affinity to norepinephrine transporter at 10 uM by radioligand binding assay; summary of the method: as §2
Chain of Sodium-dependent noradrenaline transporter (Homo sapiens) (P23975 whole entry): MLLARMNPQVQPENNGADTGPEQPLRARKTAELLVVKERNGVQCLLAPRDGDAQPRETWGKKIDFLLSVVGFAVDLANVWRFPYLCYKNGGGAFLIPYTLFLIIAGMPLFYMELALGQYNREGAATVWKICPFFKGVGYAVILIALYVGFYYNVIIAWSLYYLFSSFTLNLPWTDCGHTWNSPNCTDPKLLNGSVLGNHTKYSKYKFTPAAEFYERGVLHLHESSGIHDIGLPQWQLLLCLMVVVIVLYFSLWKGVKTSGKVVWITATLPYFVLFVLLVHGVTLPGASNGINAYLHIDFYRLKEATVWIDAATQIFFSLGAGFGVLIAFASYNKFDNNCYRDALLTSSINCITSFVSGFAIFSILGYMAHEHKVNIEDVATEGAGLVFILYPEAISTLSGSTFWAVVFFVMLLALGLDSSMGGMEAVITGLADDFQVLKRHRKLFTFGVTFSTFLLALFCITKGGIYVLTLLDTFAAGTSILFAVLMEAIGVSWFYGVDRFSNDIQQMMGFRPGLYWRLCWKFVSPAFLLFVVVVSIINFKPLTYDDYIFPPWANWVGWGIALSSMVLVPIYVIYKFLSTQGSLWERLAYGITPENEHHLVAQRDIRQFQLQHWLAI

[38] = target: Mitogen-activated protein kinase 8 (Homo sapiens) (UniProt P45983); assay: Binding affinity to MAPK8 at 10 uM by radioligand binding assay; summary of the method: as §1
[39] = target: D(1A) dopamine receptor (Homo sapiens) (UniProt P21728); assay: Binding affinity to Dopaminergic D1 receptor at 10 uM by radioligand binding assay; summary of the method: as §1
[40] = Binding affinity to Sodium channel at 10 uM by radioligand binding assay; summary of the method: as §2
[41] = target: Cyclin-dependent kinase 5 (Homo sapiens) (UniProt Q00535); assay: Binding affinity to CDK5 at 10 uM by radioligand binding assay; summary of the method: as §1
[42] = target: Voltage-gated inwardly rectifying potassium channel KCNH2 (Homo sapiens, UniProt Q12809); assay: Antagonist activity at human ERG by patch clamp method; type: functional
[43] = target: Muscarinic acetylcholine receptor M2 (Homo sapiens) (UniProt P08172); assay: Binding affinity to Muscarinic M2 receptor at 10 uM by radioligand binding assay; summary of the method: as §1
[44] = Binding affinity to GABA transporter at 10 uM by radioligand binding assay; summary of the method: as §1
[45] = target: D(2) dopamine receptor (Homo sapiens) (UniProt P14416); assay: Binding affinity to Dopaminergic D2L receptor at 10 uM by radioligand binding assay; summary of the method: as §1
[46] = target: 5-hydroxytryptamine receptor 1B (Homo sapiens) (UniProt P28222); assay: Binding affinity to 5HT1B receptor at 10 uM by radioligand binding assay; summary of the method: as §1
[47] = Binding affinity to L-type calcium channel dihydropyridine binding site at 10 uM by radioligand binding assay; summary of the method: as §1
[48] = Binding affinity to imidazoline I2 receptor at 10 uM by radioligand binding assay; summary of the method: as §2
[49] = target: Alpha-1A adrenergic receptor (Homo sapiens) (UniProt P35348); assay: Binding affinity to Adrenergic alpha1A receptor at 10 uM by radioligand binding assay; summary of the method: as §1
[50] = target: Death-associated protein kinase 1 (Homo sapiens) (UniProt P53355); assay: Binding affinity to DAPK1 at 10 uM by radioligand binding assay; summary of the method: as §1
[51] = target: Alpha-2A adrenergic receptor (Homo sapiens) (UniProt P08913); assay: Binding affinity to Adrenergic alpha2A receptor at 10 uM by radioligand binding assay; summary of the method: as §1
[52] = Binding affinity to NMDA receptor phencyclidine binding site at 10 uM by radioligand binding assay; summary of the method: as §1
[53] = organism: Homo sapiens; assay: Ratio of Ki for human recombinant 5HT6 receptor to Ki for human recombinant 5HT2B receptor
[54] = target: Neuropeptide Y receptor type 1 (Homo sapiens) (UniProt P25929); assay: Binding affinity to Neuropeptide Y Y1 receptor at 10 uM by radioligand binding assay; summary of the method: as §1
[55] = target: Muscarinic acetylcholine receptor M1 (Homo sapiens) (UniProt P11229); assay: Binding affinity to Muscarinic M1 receptor at 10 uM by radioligand binding assay; summary of the method: as §1
[56] = Binding affinity to GABAB receptor at 10 uM by radioligand binding assay; summary of the method: as §1
[57] = target: D(4) dopamine receptor (Homo sapiens) (UniProt P21917); assay: Binding affinity to Dopaminergic D4.4 receptor at 10 uM by radioligand binding assay; summary of the method: as §1
Chain of D(4) dopamine receptor (Homo sapiens) (P21917 whole entry): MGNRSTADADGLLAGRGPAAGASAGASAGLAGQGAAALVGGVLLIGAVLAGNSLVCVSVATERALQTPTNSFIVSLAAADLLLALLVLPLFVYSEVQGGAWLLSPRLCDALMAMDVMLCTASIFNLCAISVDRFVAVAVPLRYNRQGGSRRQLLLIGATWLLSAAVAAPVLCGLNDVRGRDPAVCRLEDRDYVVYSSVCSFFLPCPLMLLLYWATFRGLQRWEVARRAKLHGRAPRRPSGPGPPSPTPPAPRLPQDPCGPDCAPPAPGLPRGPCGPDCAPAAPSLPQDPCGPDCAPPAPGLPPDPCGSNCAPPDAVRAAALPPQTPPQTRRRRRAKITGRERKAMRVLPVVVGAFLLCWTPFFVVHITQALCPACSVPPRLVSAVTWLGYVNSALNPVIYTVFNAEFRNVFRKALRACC

[58] = target: Death-associated protein kinase 3 (Homo sapiens) (UniProt O43293); assay: Binding affinity to DAPK3 at 10 uM by radioligand binding assay; summary of the method: as §1

Cc1cc(C)n2nc(N(C)CCN(C)C)c(S(=O)(=O)c3ccccc3)c2n1
Ki [1]: 489 nM

Cc1cc(C)n2nc(NCCN(C)C)c(S(=O)(=O)c3ccccc3)c2n1
Ki [1]: 2600 nM

CNc1nn2c(C)cc(C)nc2c1S(=O)(=O)c1ccccc1
Activity [2]: inactive | Activity [3]: inactive | Activity [4]: inactive | Activity [5]: inactive | Activity [6]: inactive | Activity [7]: inactive | Activity [8]: inactive | Activity [9]: inactive | Activity [10]: inactive | Activity [11]: inactive | Activity [12]: inactive | Activity [13]: inactive | Activity [14]: inactive | Activity [15]: inactive | Activity [16]: inactive | Activity [17]: inactive | Activity [18]: inactive | Activity [19]: inactive | Ratio [20]: 1000 | Ki [21]: 0.2 nM | Activity [22]: inactive | Activity [23]: inactive | Activity [24]: inactive | Activity [25]: inactive | Activity [26]: inactive | Activity [27]: inactive | Activity [28]: inactive | Activity [29]: inactive | Activity [30]: inactive | Activity [31]: inactive | Activity [32]: inactive | Activity [33]: inactive | Activity [34]: inactive | Activity [35]: inactive | Activity [36]: inactive | Activity [37]: inactive | Activity [38]: inactive | Activity [39]: inactive | Activity [40]: inactive | Activity [41]: inactive | IC50 [42]: > 30000 nM | Activity [43]: inactive | Activity [44]: inactive | Activity [45]: inactive | Activity [46]: inactive | Activity [47]: inactive | Activity [48]: inactive | Activity [49]: inactive | Activity [50]: inactive | Activity [51]: inactive | Activity [52]: inactive | Ratio [53]: 5000 | Activity [54]: inactive | Activity [55]: inactive | Activity [56]: inactive | Activity [57]: inactive | Activity [58]: inactive

CSc1nn2c(C)cc(C)nc2c1S(=O)(=O)c1ccccc1
Ki [21]: 2 nM

CCSc1nn2c(C)cc(C)nc2c1S(=O)(=O)c1ccccc1
Ki [1]: 1.91 nM

Cc1cc(C)n2nc(NCCCN(C)C)c(S(=O)(=O)c3ccccc3)c2n1
Ki [1]: 764 nM

Cc1cc(C)n2nc([S+](C)[O-])c(S(=O)(=O)c3ccccc3)c2n1 (stereo not given)
Ki [1]: 2960 nM

Cc1cc(C)n2nc(C)c(S(=O)(=O)c3ccccc3)c2n1
Ki [1]: 88.8 nM

Cc1cc(C)n2nc(OCCN(C)C)c(S(=O)(=O)c3ccccc3)c2n1
Ki [1]: 2200 nM

Cc1cc(C)n2ncc(S(=O)(=O)c3ccccc3)c2n1
Ki [1]: 561 nM

Cc1cc(C)n2nc(N(C)C)c(S(=O)(=O)c3ccccc3)c2n1
Ki [1]: 14.5 nM

Cc1cc(C)n2nc(OCCO)c(S(=O)(=O)c3ccccc3)c2n1
Ki [21]: 22.2 nM | Ki [1]: 283 nM

Cc1cc(C)n2nc(N3CCNCC3)c(S(=O)(=O)c3ccccc3)c2n1
Ki [1]: 1380 nM
